Kir21 block: inhibitors of mouse Kir2.1 inward-rectifier potassium channel. AID 1672. B-score at 10 µM. HEK293-Kir2.1, FluxOR thallium flux fluorescence; active compounds read low. hit rate 0.85% among 310,000;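 active = fluorescence ratio B-score at or below minus 3 SD of library scores, with starting-brightness B-score within 2 SD, cut at about -4.2 in these data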;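 also: channel flux triggered by added potassium and thallium sulfate stimulus; B-score of peak minus minimum fluorescence over baseline after thallium stimulus; more negative B-score means stronger Kir2.1 block with less thallium influx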
TRPC4 potent: allosterically enhances the mouse TRPC4 cation channel | HEK293 TRPC4beta/mu-opioid, DAMGO EC20, Fluo-4 Ca2+ flux; active compounds read high | B-score at 10 µM | hit rate 0.42% among 310,000;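 active = B-score of calcium response area above 5 SD of library B-scores, with initial fluorescence ratio within 5 SD of library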
Target sequence (Q9QUQ5 whole entry, looked up): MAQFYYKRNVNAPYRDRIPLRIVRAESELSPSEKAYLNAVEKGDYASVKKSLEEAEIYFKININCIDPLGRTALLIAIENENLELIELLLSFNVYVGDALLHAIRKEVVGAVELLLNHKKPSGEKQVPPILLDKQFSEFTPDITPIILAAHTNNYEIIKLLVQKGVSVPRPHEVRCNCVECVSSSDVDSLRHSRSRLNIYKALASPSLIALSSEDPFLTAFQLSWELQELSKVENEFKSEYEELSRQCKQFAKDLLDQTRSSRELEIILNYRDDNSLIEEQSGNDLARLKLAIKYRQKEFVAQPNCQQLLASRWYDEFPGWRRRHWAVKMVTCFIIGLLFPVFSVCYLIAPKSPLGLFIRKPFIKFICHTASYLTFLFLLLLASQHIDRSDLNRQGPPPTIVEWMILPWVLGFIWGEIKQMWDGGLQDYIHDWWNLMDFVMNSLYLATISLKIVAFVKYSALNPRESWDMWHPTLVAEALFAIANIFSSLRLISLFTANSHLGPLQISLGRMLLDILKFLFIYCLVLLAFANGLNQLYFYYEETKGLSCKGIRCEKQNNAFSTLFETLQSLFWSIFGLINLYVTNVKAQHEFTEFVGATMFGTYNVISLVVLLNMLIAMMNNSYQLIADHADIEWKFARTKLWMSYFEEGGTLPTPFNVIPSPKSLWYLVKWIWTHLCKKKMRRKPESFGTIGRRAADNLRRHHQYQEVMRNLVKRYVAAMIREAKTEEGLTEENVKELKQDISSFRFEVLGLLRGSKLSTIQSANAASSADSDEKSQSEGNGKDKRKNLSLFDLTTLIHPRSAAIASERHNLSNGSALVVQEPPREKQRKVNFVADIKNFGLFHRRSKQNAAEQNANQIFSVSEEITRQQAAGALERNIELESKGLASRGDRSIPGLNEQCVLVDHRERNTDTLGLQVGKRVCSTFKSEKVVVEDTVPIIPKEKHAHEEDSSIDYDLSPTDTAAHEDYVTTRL
TRPC6 inh: inhibitors of mouse TRPC6 channel. Q61143. HEK293-TRPC6, membrane potential dye, ACh-evoked depolarization; active compounds read low. B-score at 10 µM. hit rate 1.1% among 310,000. AID 2553;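 active = B-score under library mean minus 3 SD, initial fluorescence not abnormally high, positive integrated signal ratio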;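 also: B-score derived from integrated fluorescence ratio over the kinetic read; more negative B-score means stronger inhibition of depolarization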
TRPC4 block: TRPC4 (mouse) channel inhibition. hit rate 0.39% among 300,000. B-score at 10 µM. HEK293 TRPC4beta/mu-opioid, DAMGO-evoked Fluo4 calcium flux; active compounds read low. Q9QUQ5. AID 2247;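 active = B-score over 3 SD under the library average, no early fluorescence shift, positive overall ratio signal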
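Material: HEK293 cells with stable TRPC4beta plus mu-opioid receptor expression / Probe or stimulus: DAMGO in two steps, submaximal then maximal / Compound: single concentration per test compound / Technique: kinetic Fluo4 fluorescence imaging of calcium influx / Read-out: per-well B score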
TRPC6 activator: activates the mouse TRPC6 cation channel; B-score at 10 µM; HEK293-TRPC6 membrane potential dye fluorescence; active compounds read high; Q61143; hit rate 0.13% among 310,000;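 active = B-score of the integrated fluorescence ratio above library mean plus 3 SD, and starting fluorescence ratio within library mean plus 5 SD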;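 also: higher score means more depolarization so channel activation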
TRPC4 act: TRPC4 (mouse) channel activation; HEK293 TRPC4beta/mu-opioid, Fluo4 calcium fluorescence; active compounds read high; B-score at 10 µM; hit rate 0.49% among 310,000;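 active = B-score above 5 SD of library B-scores, and initial fluorescence ratio not above library mean plus 5 SD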;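 also: positive B-score marks a calcium rise read as TRPC4 activation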
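System – HEK293 cells stably co-expressing mouse TRPC4beta and mu-opioid receptor · Signal – Fluo4 calcium-sensitive dye fluorescence, kinetic, 1 Hz baseline · Benchmarks – buffer (low) and maximal DAMGO (high) · Read-out – B score of integrated fluorescence ratio per well · Incubation – dye loading 45 min room temperature, 110 s kinetic read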
Hits are given with their value; 0 = inactive. In the library only some 2.9% were active in any assay of this set; here they are far more common.

SMILES | Kir21 block | TRPC4 potent | TRPC6 inh | TRPC4 block | TRPC6 activator | TRPC4 act
CCOC(=O)c1c(C)[nH]c(C)c1S(=O)(=O)N1CCN(c2cccc(C)c2)C(C)C1 (stereo not given) | 0 | 0 | 0 | 0 | 0 | 0
CC(=O)N(CCC(c1ccccc1)c1ccco1)Cc1cccs1 (stereo not given) | -8.84 | 0 | 0 | 0 | 0 | 0
COc1ccc(C2NC(=O)NC(c3ccccc3)=C2c2nc3ccccc3s2)cc1 (stereo not given) | 0 | 0 | 0 | 0 | 0 | 0
C=CCNC(=O)c1c(CSc2ccc(Cl)cc2)noc1C(=O)NCc1ccccc1 | 0 | 0 | 0 | 0 | 0 | 0
OCC1(CCc2ccccc2)CCN(Cc2cc(F)ccc2-n2cccn2)CC1 | 0 | 0 | 0 | 0 | 0 | 82
CCN(c1cccc2ccccc12)S(=O)(=O)c1ccc(Cl)nc1 | 0 | 0 | 0 | 0 | 0 | 0
O=C1Nc2cc(C(=O)NCCCN3CCOCC3)ccc2S/C1=C/c1cccc(Cl)c1 | 0 | 0 | 0 | 0 | 0 | 0
COc1ccc(-c2cc(C(=O)N3CCCC3)c3ccccc3n2)cc1 | 0 | 0 | 0 | 0 | 0 | 0
COc1ccc2ccccc2c1CNC(C)c1ccccc1 (stereo not given) | -5.5 | 0 | 0 | 0 | 0 | 0
Cc1cc(C)cc(CSCC(=O)NN=C2CCCCCC2)c1 | -10 | 0 | 0 | 0 | 0 | 0
Cc1ccccc1OCC(=O)Nc1ccccc1C(=O)NC1CC1 | 0 | 0 | 0 | 0 | 0 | 0
COc1ccc(NC(=O)CN2CCc3ccccc3C2)c([N+](=O)[O-])c1 | 0 | 0 | 0 | 0 | 0 | 0
COc1ccc(N2CCN(c3cc(C)c4ccc(C)cc4n3)CC2)cc1 | 0 | 12 | 0 | 0 | 0 | 0
CCCN(CCC)CCNC(=O)C1CC(=O)N(c2ccc(OC)cc2)C1c1ccc(OC)cc1 (stereo not given) | 0 | 0 | 0 | 0 | 0 | 43
CCOc1ccc(CN2CCC(n3nccc3NC(=O)c3ccccc3OC)CC2)cc1 | 0 | 0 | 0 | 0 | 0 | 0
CC(C)c1ncc(S(=O)(=O)c2ccc(C(F)(F)F)cn2)c(N)n1 | 0 | 0 | 0 | 0 | 0 | 0
C/C(N)=C(/C#N)C(=O)COC(=O)C1CCC(C(C)(C)C)CC1 (stereo not given) | -11 | 0 | 0 | 0 | 0 | 0
O=C(COC(=O)C1(c2cccc(F)c2)CCCC1)NCc1ccc2c(c1)OCO2 | -4.2 | 0 | 0 | 0 | 0 | 0
CN(C)CCN(C(=O)c1ccc(Br)s1)c1nc2cc3c(cc2s1)OCCO3 | 0 | 0 | 0 | 0 | 0 | 0
Cc1c(NC(=O)CSc2ccccc2Cl)c(=O)n(-c2ccccc2)n1C | 0 | 0 | 0 | 0 | 0 | 0
OC1(c2ccccc2)CCN(Cc2ccccc2)CC1 | -7.6 | 0 | 0 | 0 | 0 | 0
CCOC(=O)c1ccccc1NC(=O)COC(=O)CSC(C)C(=O)Nc1cc(C)on1 (stereo not given) | 0 | 0 | 0 | 0 | 0 | 0
Cc1ccc(C)c(N2CCN(CCCNC(=O)Cn3c(=O)c4cccn4c4cccnc43)CC2)c1 | 0 | 0 | 0 | -5 | 0 | 0
CCCCn1c(N)c(N(CC(C)C)C(=O)c2cc(S(=O)(=O)N3CCOCC3)ccc2Cl)c(=O)[nH]c1=O | 0 | 0 | 0 | 0 | 0 | 0
C=CCn1cnc2scc(-c3ccc(CC)cc3)c2c1=O | 0 | 0 | 0 | -6 | 0 | 0
SMILES | Kir21 block | TRPC4 potent | TRPC6 inh | TRPC4 block | TRPC6 activator | TRPC4 act
C/C(N)=C(/C#N)C(=O)COC(=O)CC12CC3CC(CC(C3)C1)C2 | 0 | 0 | 0 | -7 | 0 | 0
CN1CCC(Oc2ccc(Sc3ccccc3)cc2)CC1 | -7.45 | 0 | 0 | 0 | 0 | 0
Cc1ccc(C(=O)Sc2cccccc2=O)cc1 | 0 | 0 | 0 | 0 | 0 | 0
Cc1c(Cl)cccc1NC(=O)CSc1nc2ncc(Cl)cc2[nH]1 | 0 | 0 | 0 | 0 | 0 | 0
Cc1ccc(-n2cc(CNCCc3ncc(C)[nH]3)c(-c3ccc(F)cc3)n2)cc1 | 0 | 0 | 0 | 0 | 0 | 133
COc1ccc(CCN(C)C(=O)c2cc(S(=O)(=O)N3CCCCC3)ccc2Cl)cc1OC | 0 | 0 | 0 | -7 | 0 | 0
COc1ccc(OC)c(S(=O)(=O)Nc2ccc3[nH]c(=O)[nH]c3c2)c1 | 0 | 0 | 0 | 0 | 0 | 0
COCc1c(C(=O)N/N=C/c2ccncc2)nnn1-c1nonc1N | 0 | 0 | 0 | 0 | 0 | 0
Cc1cc(C)c2nc(N3CCC(C(=O)NCCCN4CC(C)CC(C)C4)CC3)sc2c1 (stereo not given) | -6.8 | 0 | 0 | 0 | 0 | 0
COc1cc(OC)cc(C(=O)NC(=S)NNC(=O)[C@H]2C[C@@H]2c2ccccc2)c1 | 0 | 0 | 0 | 0 | 0 | 192

Source: PubChem (Johns Hopkins Ion Channel Center)
